Experimental data reported in ChEMBL document CHEMBL1149395, “Beta-substituted cyclohexanecarboxamide: a nonpeptidic framework for the design of potent inhibitors of cathepsin K” (J Med Chem, 2006).

Legend:
Cathepsin K [1] = biological target: Cathepsin K (Homo sapiens, UniProt P43235); experiment: Inhibitory activity against humanized rabbit Cathepsin K
Cathepsin K [2] = biological target: T1, Cathepsin K (Homo sapiens, UniProt P43235); experiment: Inhibitory activity against human Cathepsin K
T1 sequence (P43235 whole entry): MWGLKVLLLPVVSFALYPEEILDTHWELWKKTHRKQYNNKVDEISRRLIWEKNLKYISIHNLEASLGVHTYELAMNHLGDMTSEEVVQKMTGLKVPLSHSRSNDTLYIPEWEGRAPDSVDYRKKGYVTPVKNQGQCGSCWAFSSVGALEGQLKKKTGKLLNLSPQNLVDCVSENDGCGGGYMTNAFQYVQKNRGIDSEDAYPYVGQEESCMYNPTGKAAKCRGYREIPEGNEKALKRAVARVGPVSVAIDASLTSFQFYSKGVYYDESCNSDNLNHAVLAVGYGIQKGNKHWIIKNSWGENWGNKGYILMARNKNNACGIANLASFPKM

Cathepsin K [3] = biological target: T2, Cathepsin K (Oryctolagus cuniculus, UniProt P43236); experiment: Inhibitory activity against rabbit Cathepsin K
T2 sequence (P43236 whole entry): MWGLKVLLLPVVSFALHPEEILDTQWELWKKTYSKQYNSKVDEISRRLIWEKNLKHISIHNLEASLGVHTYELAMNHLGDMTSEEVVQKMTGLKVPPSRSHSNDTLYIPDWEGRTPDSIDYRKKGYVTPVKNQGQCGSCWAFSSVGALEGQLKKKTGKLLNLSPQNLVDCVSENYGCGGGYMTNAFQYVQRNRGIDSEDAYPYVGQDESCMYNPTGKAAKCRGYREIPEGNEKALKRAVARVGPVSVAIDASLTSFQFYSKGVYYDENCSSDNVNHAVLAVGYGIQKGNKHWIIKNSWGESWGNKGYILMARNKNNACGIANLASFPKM

[4] = Oral bioavailability in rats at 10 mL/kg, po; assay type: ADME, organism-based; details: Sprague-Dawley, rat, in vivo
Method in brief: (§1)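 Single compounds given orally as suspensions in 1% methocel to animals fasted overnight, dosed in the morning. Oral dosing volumes were 10 mL/kg for rats, 5 mL/kg for dogs and 1 mL/kg for monkeys. Intravenous comparison dosing went via the jugular vein in PEG-200/H₂O (3:2) at 1 mL/kg. Plasma was sampled at regular intervals, precipitated with 1.5 volumes of acetonitrile, centrifuged and analysed by LC-MS.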

[5] = Half life in rat at 10 mL/kg, po; assay type: ADME, organism-based; details: Sprague-Dawley, in vivo; method in brief: as §1
[6] = Plasma clearance in rat at 10 mL/kg, po; assay type: ADME, organism-based; details: Sprague-Dawley; method in brief: as §1
[7] = Half life in rat at 1 mL/kg, iv; details: Sprague-Dawley, in vivo
[8] = Plasma clearance in rat at 1 mL/kg, iv; details: Sprague-Dawley
[9] = biological target: Cathepsin (B and K) (Homo sapiens) (UniProt P43235+P07858); experiment: Selectivity for Cathepsin B over Cathepsin K; assay type: protein assay
[10] = biological target: Cathepsin (L and K) (Homo sapiens) (UniProt P43235+P07711); experiment: Selectivity for Cathepsin L over Cathepsin K; assay type: protein assay
[11] = biological target: Cathepsin (S and K) (Homo sapiens) (UniProt P25774+P43235); experiment: Selectivity for Cathepsin S over Cathepsin K; assay type: protein assay
[12] = Half life in squirrel monkey at 1 mL/kg, po; assay type: ADME, organism-based, Saimiri sciureus; details: in vivo; method in brief: as §1
[13] = Plasma clearance in dog at 5 mL/kg, po; assay type: ADME, organism-based, Canis lupus familiaris; method in brief: as §1
Oryctolagus cuniculus = organism: Oryctolagus cuniculus; experiment: Effect on degradation of collagen in bovine bone by rabbit osteoclast; assay type: functional
[14] = Oral bioavailability in squirrel monkey at 1 mL/kg, po; assay type: ADME, organism-based, Saimiri sciureus; details: in vivo; method in brief: as §1
[15] = Plasma clearance in squirrel monkey at 1 mL/kg, po; assay type: ADME, organism-based, Saimiri sciureus; method in brief: as §1
[16] = Oral bioavailability in dogs at 5 mL/kg, po; assay type: ADME, organism-based, Canis lupus familiaris; details: dog, in vivo; method in brief: as §1
[17] = Half life in dog at 5 mL/kg, po; assay type: ADME, organism-based, Canis lupus familiaris; details: in vivo; method in brief: as §1

Row | SMILES | IC50 (Cathepsin K [1]) [nM] | Selectivity ratio [9] | Selectivity ratio [10] | Selectivity ratio [11] | other results
1 | N#CCNC(=O)[C@@H]1CCCC[C@H]1CSc1ccc(Cl)cc1Cl (mixture of isomers) | 110 |  |  |  | 
2 | N#CCNC(=O)[C@@H]1CCCC[C@H]1SCc1ccccc1 (racemic) |  |  |  |  | IC50 (Cathepsin K [2]): 52 nM
3 | N#CCNC(=O)[C@@H]1CCCC[C@H]1CSc1cc(Cl)c(Cl)cc1Cl (racemic) | 460 |  |  |  | 
4 | N#CCNC(=O)C1CC(F)(F)CCC1c1ccccc1-c1ccc(F)cc1 (racemic) | 36 |  |  |  | IC50 (Cathepsin K [3]): 9.2 nM; bioavailability [4]: 26%; half-life [5]: 4.5 h; CL/F [6]: 37 mL/min/kg
5 | N#CCNC(=O)[C@@H]1CCCC[C@H]1CS(=O)(=O)c1ccc(OC(F)(F)F)cc1 (racemic) |  |  |  |  | half-life [7]: 0.333 h; clearance [8]: 42 mL/min/kg
6 | N#CCNC(=O)[C@@H]1CCCC[C@H]1CSc1nc2ccccc2s1 (racemic) | 200 |  |  |  | 
7 | N#CCNC(=O)[C@@H]1CCCC[C@H]1CSc1cc(Cl)ccc1Cl (racemic) | 150 |  |  |  | 
8 | CSc1ccc(-c2ccccc2[C@@H]2CCC(F)(F)C[C@H]2C(=O)NCC#N)cc1 | 0.28 | > 36000 | 780 | 940 | half-life [12]: 8.8 h; CL/F [13]: 3.6 mL/min/kg; IC50 (Oryctolagus cuniculus): 16 nM; bioavailability [14]: 78%; CL/F [15]: 17 mL/min/kg; IC50 (Cathepsin K [3]): 0.32 nM; bioavailability [4]: 39%; bioavailability [16]: 55%; half-life [17]: 15 h; half-life [5]: 3.5 h; CL/F [6]: 8.7 mL/min/kg
9 | CSc1ccc(-c2ccccc2C2CCC(F)CC2C(=O)NCC#N)cc1 (racemic; form 2) [listing 1 of 2 here] |  | > 2700 | 2000 | 180 | 
10 | CSc1ccc(-c2ccccc2C2CCC(F)CC2C(=O)NCC#N)cc1 (racemic; form 1) [listing 1 of 2 here] | 4.2 |  |  |  | half-life [12]: 0.8 h; bioavailability [14]: 28%; CL/F [15]: 21 mL/min/kg; IC50 (Cathepsin K [3]): 3.7 nM; bioavailability [4]: 88%; half-life [5]: 1.5 h; CL/F [6]: 25 mL/min/kg
11 | N#CCNC(=O)[C@@H]1CCCC[C@@H]1SCc1ccccc1 (racemic) |  |  |  |  | IC50 (Cathepsin K [2]): 280 nM
12 | COc1cccc(SC[C@@H]2CCCC[C@H]2C(=O)NCC#N)c1 (racemic) | 370 |  |  |  | 
13 | CSc1ccc(SC[C@@H]2CCCC[C@H]2C(=O)NCC#N)cc1 (racemic) | 4.2 | > 24000 | 2200 | 3200 | 
14 | CSc1ccc(-c2ccccc2[C@@H]2CCCC[C@H]2C(=O)NCC#N)cc1 (racemic) | 2.6 | > 3800 | 2800 | > 3800 | half-life [7]: 0.733 h; clearance [8]: 35 mL/min/kg
15 | CSc1ccc(-c2ccccc2C2CCC(F)CC2C(=O)NCC#N)cc1 (racemic; form 1) [listing 2 of 2 here] |  | > 2400 | 1600 | 1500 | 
16 | CSc1ccc(-c2ccccc2C2CCC(Cl)(Cl)CC2C(=O)NCC#N)cc1 (racemic) | 0.58 | > 17000 | 450 | 52 | IC50 (Cathepsin K [3]): 0.59 nM; bioavailability [4]: 75%; half-life [5]: 3.1 h; CL/F [6]: 51 mL/min/kg
17 | N#CCNC(=O)[C@@H]1CCCC[C@H]1c1ccccc1-c1ccc(F)cc1 (racemic) |  |  |  |  | half-life [7]: 0.75 h; clearance [8]: 50 mL/min/kg
18 | CSc1ccc(-c2ccccc2C2CCC(F)CC2C(=O)NCC#N)cc1 (racemic; form 2) [listing 2 of 2 here] | 3.7 |  |  |  | IC50 (Cathepsin K [3]): 12 nM
19 | N#CCNC(=O)C1=CCCCC1 |  |  |  |  | IC50 (Cathepsin K [2]): 3400 nM
20 | N#CCNC(=O)[C@@H]1CCCC[C@H]1CSc1nccs1 (racemic) | 490 |  |  |  | 
21 | N#CCNC(=O)[C@@H]1CCCC[C@H]1CSc1nnc(-c2ccncc2)o1 (relative stereo) | 950 |  |  |  | 
22 | N#CCNC(=O)[C@@H]1CCCC[C@H]1CSc1nc2ccccc2o1 (racemic) | 480 |  |  |  | 
23 | N#CCNC(=O)[C@@H]1CCCC[C@H]1CSc1ncc[nH]1 (relative stereo) | 410 |  |  |  | 
24 | CSc1ccc(-c2ccccc2C2CCC(F)(F)CC2C(=O)NCC#N)cc1 (racemic) | 0.46 | > 120000 | 880 | 1100 | IC50 (Cathepsin K [3]): 0.5 nM; bioavailability [4]: 53%; half-life [5]: 3.5 h; CL/F [6]: 15 mL/min/kg
25 | CSc1ccc(-c2ccccc2[C@H]2CCC(F)(F)C[C@@H]2C(=O)NCC#N)cc1 | 7.1 |  |  |  | IC50 (Cathepsin K [3]): 9.2 nM
26 | COc1ccc(SC[C@@H]2CCCC[C@H]2C(=O)NCC#N)cc1 (racemic) | 28 | > 3500 | 810 | 960 | 
27 | N#CCNC(=O)[C@@H]1CCCC[C@H]1CSc1ncccn1 (racemic) | 990 |  |  |  | 
28 | N#CCNC(=O)C1(NC(=O)c2ccccc2)CCCCC1 |  |  |  |  | IC50 (Cathepsin K [2]): 78 nM
29 | N#CCNC(=O)[C@@H]1CCCC[C@H]1CSc1cc(Cl)cc(Cl)c1 (racemic) | 280 |  |  |  | 
30 | CSc1ccc(S(=O)(=O)C[C@@H]2CCCC[C@H]2C(=O)NCC#N)cc1 (mixture of isomers) | 5 | 2000 | 740 | 1800 | half-life [7]: 0.0833 h; clearance [8]: 38 mL/min/kg

Second part, led by results:

Row | IC50 (Cathepsin K [1]) [nM] | Selectivity ratio [9] | Selectivity ratio [10] | Selectivity ratio [11] | SMILES | other results
31 | 150 |  |  |  | N#CCNC(=O)[C@@H]1CCCC[C@H]1CSc1cccc(Br)c1 (mixture of isomers) | 
32 | 21 | 880 | 1700 | 110 | N#CCNC(=O)[C@@H]1CCCC[C@H]1CSc1ccc(O)cc1 (racemic) | 
33 | 700 |  |  |  | N#CCNC(=O)[C@@H]1CCCC[C@H]1CSc1cccc(N)c1 (racemic) | 
34 | 100 | 380 | 110 | 180 | Cc1ccc(SC[C@@H]2CCCC[C@H]2C(=O)NCC#N)cc1 (racemic) | 
35 | 30 | > 3400 | 120 | 330 | N#CCNC(=O)[C@@H]1CCCC[C@H]1CSc1ccc(Cl)cc1 (racemic) | 
36 | 350 |  |  |  | N#CCNC(=O)[C@@H]1CCCC[C@H]1CSc1cccc(F)c1 (racemic) | 
37 | 172 | 31 | 150 | 28 | N#CCNC(=O)[C@@H]1CCCC[C@H]1CSc1ccccc1 (racemic) | IC50 (Cathepsin K [2]): 140 nM
38 | 17 | > 5800 | 52 | > 5800 | N#CCNC(=O)[C@@H]1CCCC[C@H]1CSc1ccc(I)cc1 (relative stereo) | 
39 | 33 | > 3100 | 71 | > 3100 | N#CCNC(=O)[C@@H]1CCCC[C@H]1CSc1ccc(Br)cc1 (racemic) | 
40 | 30 | 145 | 120 | 35 | N#CCNC(=O)[C@@H]1CCCC[C@H]1CSc1ccc(F)cc1 (mixture of isomers) | 
41 | 100 | > 990 | 350 | 120 | N#CCNC(=O)[C@@H]1CCCC[C@H]1CSc1ccc(N)cc1 (mixture of isomers) | 
42 | 200 |  |  |  | N#CCNC(=O)[C@@H]1CCCC[C@H]1CSc1cccc(Cl)c1 (mixture of isomers) | 
43 | 330 |  |  |  | N#CCNC(=O)[C@@H]1CCCC[C@H]1CSc1cccc(O)c1 | 
